Screens deposited in PubChem by several laboratories.
procasp7 counter: counter-screen: procaspase-7 (human) activation. 330,000 compounds, 0.093% hits. AID 463210. activation, % at 8.5 µM. recombinant procaspase-7, Ac-DEVD-pNA absorbance 405 nm; D23A/D198A/D206A triple mutant, cannot self-cleave; scale: DMSO 0, 5 µM enzyme 100. P55210;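 active = percent activation above the screen-wide mean plus 3 SD, cut at about 25% in these data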
Target sequence (P55210 whole entry D23A/D198A/D206A): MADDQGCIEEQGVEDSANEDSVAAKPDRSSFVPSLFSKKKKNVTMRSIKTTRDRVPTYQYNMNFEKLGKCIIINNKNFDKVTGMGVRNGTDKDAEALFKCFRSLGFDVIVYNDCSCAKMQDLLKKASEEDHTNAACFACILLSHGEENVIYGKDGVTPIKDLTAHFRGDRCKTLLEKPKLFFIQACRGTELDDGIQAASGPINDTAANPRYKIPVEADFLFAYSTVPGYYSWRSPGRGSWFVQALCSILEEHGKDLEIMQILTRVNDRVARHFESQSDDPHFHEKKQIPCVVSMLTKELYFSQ
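Detection: p-Nitroaniline absorbance at 405 nm, read at 0 and 120 min; system: Uncleavable procaspase-7 mutant enzyme; evaluation: % activation from two-timepoint absorbance difference, scaled to controls; times: 1 h enzyme–compound preincubation and 2 h substrate reaction, both 25 °C; buffer or medium: Zinc-free HEPES pH 7.4 with 300 mM NaCl, 0.01% Triton X-100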
JMJD2C inh: inhibitors of human GASC-1 (JMJD2C) demethylase; Q9H3R0; GST-JMJD2C(1-420) H3K9me3 demethylation, DELFIA europium; inhibition, % at 2.35 µM; 330,000 compounds, 0.069% hits;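 active = more than half of a compound's replicate wells show inhibition beyond 50%, single wells judged on their own value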;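 note: signal counts dimethyl H3K9 product captured on neutravidin plate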
VLA-4 inh: inhibition in a human VLA-4 binding assay. P13612. VLA-4 expressing cells, ligand binding flow cytometry. inhibition, % (about 7 µM as worked out from the volumes in the protocol). 330,000 compounds, 0.2% hits; in the data active = inhibition above about 50%
proCasp3 act: activates human procaspase-3; recombinant procaspase-3 D3A, Ac-DEVD-pNA absorbance 405 nm; activation, % at 8.5 µM; 330,000 compounds, 0.11% hits; AID 463141;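 active = activation above the mean of all tested compounds plus 3 SD, cut at about 21% in these data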
Target sequence (P42574 whole entry D9A/D28A/D175A): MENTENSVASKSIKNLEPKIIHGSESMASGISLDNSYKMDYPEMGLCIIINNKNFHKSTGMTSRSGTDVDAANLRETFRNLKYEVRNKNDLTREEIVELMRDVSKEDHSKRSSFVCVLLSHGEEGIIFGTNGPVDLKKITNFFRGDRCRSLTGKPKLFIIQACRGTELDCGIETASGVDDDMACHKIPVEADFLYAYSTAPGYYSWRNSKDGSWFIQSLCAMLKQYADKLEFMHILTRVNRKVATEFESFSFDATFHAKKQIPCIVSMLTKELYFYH
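assay system = Procaspase-3 D3A mutant | signal = absorbance at 405 nm, 0 and 120 min | times = 1 h preincubation plus 2 h reaction at 25 °C | repeats = single replicate | read-out = % activation between DMSO and enzyme-spiked controls | medium = Zinc-free HEPES saline buffer with Triton X-100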
GRK2 inh: inhibitors of human GRK2 displacing RNA aptamer. AID 488847. bead flow cytometry, FAM-aptamer displacement from GRK2. inhibition of aptamer binding, % at 10 µM. P25098. 330,000 compounds, 0.59% hits;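 active = inhibition of aptamer binding above 40%, roughly 3 SD of noise, on plates passing a quality check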;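 note: median bead fluorescence of bound FAM aptamer so fluorescent compounds give negative values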
Lipid droplet: hepatic lipid droplet formation modulation; AML12 mouse hepatocytes, oleate lipid droplets, BODIPY imaging; inhibition, % at 6.5 µM; 240,000 compounds, 0.4% hits;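 active = lipid droplet intensity inhibited by at least 50%, with more than 500 cells counted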
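System: AML12 hepatocytes (mouse). Probe or stimulus: oleic acid at 100 µM to induce lipid droplet formation. Times: overnight treatment with compound plus oleate. Detection: Image-based BODIPY and DAPI two-channel analysis. Evaluation: percent inhibition of filter-corrected integrated lipid droplet intensity per well.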
VLA-4 mod pick: human VLA-4 allosteric modulation in cherry picked compounds; inhibition, % at 6.7 µM; AID 2813; 1,300 compounds, 2% hits; U937 cells, HUTS-21 LIBS mAb binding, flow cytometry; LDV ligand present at threefold Kd; shares compounds with VLA-4 inh; in the data active = inhibition above about 40%
Each line names hits and unclear results; the compound was inactive in the other large screens (follow-up assays come after a bar, where shown). Rows were chosen to be rich in hits. Some 1.3% of all compounds tested hit in one or more screens of this group.

CCN(C[C@H]1N[C@@](Cc2ccccc2)(C(=O)OC)[C@H]2C(=O)N(Cc3ccccc3)C(=O)[C@@H]12)S(=O)(=O)c1ccc(C(C)(C)C)cc1	none (no result: Lipid droplet) | VLA-4 mod pick inactive
CCOC(=O)c1[nH]c2ccccc2c1NC(C)=O	VLA-4 inh 68 | VLA-4 mod pick inactive
Cc1ccc(-c2nnc(SCc3ccccc3F)o2)cc1	none
CCC(C)C(NC(=O)C(N)CC(C)C)C(=O)NC(CCC(=O)OCc1ccccc1)C(N)=O (stereo unspecified)	VLA-4 inh 54 | VLA-4 mod pick inactive
CCCC1(c2ccccc2)NC(=O)N(CC(=O)Nc2ccc3c(c2)OCCO3)C1=O (stereo unspecified)	none (no result: Lipid droplet)
O=C(NC1CCCC1)C(c1ccncc1)N(C(=O)c1ccco1)c1ccc(F)c(Cl)c1 (stereo unspecified)	none
Cc1nc(NC(=O)c2cccc(-c3cc4ccccc4oc3=O)c2)ccc1Br	none
Cc1cc(C)cc(N(C(=O)c2csnn2)C(C(=O)NC2CCCC2)c2cccnc2)c1 (stereo unspecified)	none
O=C(Nc1ccc(F)cc1F)N1CCN(C/C=C/c2ccccc2)CC1	VLA-4 inh 55.0 (no result: Lipid droplet) | VLA-4 mod pick inactive
N=C(N)N=Nc1c(O)[nH]c2ccc(Br)cc12	VLA-4 inh 53 | VLA-4 mod pick inactive
CSc1ccc(CCNC(=O)C2CCCN(c3nn4c(=O)cc(C)nc4s3)C2)cc1 (stereo unspecified)	none
CCOC(=O)c1ccc(N2C(=O)CC(N3CCOCC3)C2=O)cc1 (stereo unspecified)	none | VLA-4 mod pick inactive
CSCCNC(=O)c1cccc(Cl)c1	none
COC(=O)[C@]1(Cc2ccccc2)N[C@H](CN(C)C(C)=O)[C@@H]2C(=O)N(Cc3ccccc3)C(=O)[C@@H]21	none (no result: JMJD2C inh, Lipid droplet) | VLA-4 mod pick inactive
Cc1cc(Cl)ccc1Oc1ccccc1C(=O)CC#N	none | VLA-4 mod pick inactive
COc1ccc(-c2nnc3ccc(SCC(N)=O)nn23)cc1OC	none
CCc1cc(=O)[nH]c(-n2[nH]c(-c3ccccc3)cc2=O)n1	none | VLA-4 mod pick inactive
CCN1CCN(Cc2ccc(NC(=O)c3ccc(C)c(NC(=O)N4CCNC4=O)c3)cc2C(F)(F)F)CC1	none | VLA-4 mod pick inactive
COc1ccc(/C=C\C(=O)NCc2ccc3c(c2)cc(C)n3C)cc1OC	VLA-4 inh 58 | VLA-4 mod pick inactive
Cc1ccc(S(=O)(=O)N2[C@@H](c3ccc4c(c3)OCO4)C(C(=O)O)=C[C@H]2CC2CCCC2)cc1	none (no result: JMJD2C inh, Lipid droplet) | VLA-4 mod pick inactive
Cc1ccc(S(=O)(=O)N2CCN(C(=O)c3cc(C4CC4)nc4c3cnn4C(C)C)CC2)cc1	none (no result: Lipid droplet)
Cc1ccc(S(=O)(=O)N2[C@@H](c3cccc(C)c3)C(C(=O)O)=C[C@H]2CC2CCCC2)cc1	none (no result: Lipid droplet) | VLA-4 mod pick inactive
COc1ccccc1C1c2ccc3ccccc3c2Oc2ncn(CCN(C)C)c(=N)c21 (stereo unspecified)	none
Cc1cccc(NC(=O)C2CCN(S(=O)(=O)c3cccc4nonc34)CC2)c1	none
CC(C)NC(=O)N(C)C[C@H]1Oc2c(NC(=O)Nc3ccccc3)cccc2C(=O)N([C@H](C)CO)C[C@@H]1C	none (no result: JMJD2C inh, Lipid droplet)
CCN(C[C@H]1N[C@@](Cc2ccccc2)(C(=O)OC)[C@H]2C(=O)N(Cc3ccccc3)C(=O)[C@@H]12)S(=O)(=O)c1ccc(OC(F)(F)F)cc1	none (no result: Lipid droplet) | VLA-4 mod pick inactive
COCCNC(=O)CN(c1ccc(F)cc1)S(=O)(=O)c1ccc2c(c1)OCCO2	none
Cc1ccc(C(=O)c2cc([N+](=O)[O-])ccc2N2CCOCC2)c(C)c1	none (no result: Lipid droplet) | VLA-4 mod pick 50
CC(=O)c1cccc(NC(=O)COC(=O)CCNS(=O)(=O)c2ccccc2)c1	none (no result: Lipid droplet)
O=C(O)c1ccc2c(c1)C(=O)/C(=C/c1ccccc1)C2=O	none
COC(=O)c1sccc1NC(=O)Nc1ccccc1C	none (no result: procasp7 counter, proCasp3 act) | VLA-4 mod pick inactive
O=S(=O)(c1ccc(OCC(O)CNC23CC4CC(CC(C4)C2)C3)c(Cl)c1)N1CCOCC1 (stereo unspecified)	none
C/C(=N\NC(=O)c1ccc(Cn2cc(Br)cn2)o1)c1ccc(NC(=O)c2ccoc2C)cc1	none (no result: procasp7 counter, VLA-4 inh, proCasp3 act, GRK2 inh)
COC(=O)[C@]1(Cc2ccccc2)N[C@H](CN(C)C(=O)c2ccc(C(C)(C)C)cc2)[C@@H]2C(=O)N(Cc3ccccc3)C(=O)[C@@H]21	none (no result: JMJD2C inh, Lipid droplet) | VLA-4 mod pick inactive
Cc1cccc(NC(=O)C2CCN(C(=O)c3ccc(F)cc3)CC2)n1	none (no result: Lipid droplet) | VLA-4 mod pick inactive
CCOc1ccc(CCNC(=O)CSC(=S)N2CCCC2)cc1OCC	none (no result: Lipid droplet)
O=C(CC1SC(N2CCCCC2)=NC1=O)Nc1cccc(C(=O)O)c1 (stereo unspecified)	none (no result: Lipid droplet)
O=C(Cn1c(=O)oc2ccccc21)Nc1ccc(Br)cc1	none | VLA-4 mod pick inactive
Cc1cc2ccccn2c1C(=O)c1ccc(Cl)cc1	none (no result: Lipid droplet)
CCc1c(C2(O)CCCCC2)[nH]c2cnccc12	none (no result: Lipid droplet)
O=C1CSCC(=O)N1Cc1ccc(Cl)c(Cl)c1	none
CC1(CCl)N([O-])C2=C(CCCC2)[N+]1=O (stereo unspecified)	none
COCCN(Cc1cc2cc3c(cc2nc1Cl)OCO3)C(=O)Nc1ccc(OC)cc1	VLA-4 inh 53.8 | VLA-4 mod pick inactive
N=C1S/C(=C\c2ccc(-c3ccccc3C(=O)O)o2)C(=O)N1c1ccc2c(c1)OCO2	none (no result: procasp7 counter, VLA-4 inh, proCasp3 act, GRK2 inh)
S=C(NCCCc1ccccc1)Nc1ccccc1Cl	VLA-4 inh 50 | VLA-4 mod pick inactive
CCc1ccccc1N(C(C)=O)c1nc(CN=C=S)cs1	none
Cc1ccc(-c2nnc3ccc(SC(C)C(=O)O)nn23)cc1 (stereo unspecified)	none | VLA-4 mod pick inactive
CCCOc1ccc(C2C(=O)N(C3CCCCC3)CC(=O)N2CCC)cc1OC (stereo unspecified)	none (no result: Lipid droplet)
O=C1CCCc2ccccc2N1Cc1ccc(F)cc1	VLA-4 inh 52 | VLA-4 mod pick inactive
Cc1ccc([C@H]2C(C(=O)O)=C[C@@H](CC3CCCC3)N2S(=O)(=O)c2ccc(C)cc2)cc1	none (no result: JMJD2C inh, Lipid droplet)
Cc1cc(Cl)ccc1Oc1ccc(C(N)=O)cc1[N+](=O)[O-]	none
Cc1ccc(C)c(N/C(N)=N/c2nc(C)cc(C)n2)c1	VLA-4 inh 54 (no result: Lipid droplet) | VLA-4 mod pick inactive
c1ccc(-c2sc3ccccc3c2-c2ccc(OCCN3CCCC3)cc2)cc1	none (no result: Lipid droplet) | VLA-4 mod pick inactive
COc1ccc(NC(=S)NCc2ccc3c(c2)cc(C)n3C)cc1	none
COc1ccc(-c2sc3ccccc3c2-c2ccc(OCCN3CCCCC3)cc2)cc1	none (no result: Lipid droplet) | VLA-4 mod pick inactive
Cc1ccc(NC(=O)CN(C)CC(=O)N(CC(C)C)c2c(N)n(CC(C)C)c(=O)[nH]c2=O)c(C)c1	none (no result: Lipid droplet)
COc1ccc2[nH]c3c(c2c1)CCN1C(=O)C(CC(=O)NCCCn2ccnc2)C[C@H](C(=O)N2CCCCC2)[C@@]31C (stereo partly specified)	none (no result: JMJD2C inh, VLA-4 inh, Lipid droplet)
O=C(Cn1c(=O)oc2ccccc21)Nc1ccc(Cl)cc1Cl	none | VLA-4 mod pick inactive
